Screens (PubChem BioAssay)
This is a sample that favours compounds with a hit; in the whole collection about 1.5% have one here.
SUMO Mot1 rescue – SUMOylation pathway inhibition by Mot1-301 growth rescue | growth rescue, % at 18.8 µM | S. cerevisiae Mot1-301 growth rescue, ATP luminescence, 38.5C; percent above DMSO median, 100 means doubled | 320,000 compounds, 1% hits | AID 2716;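 active means every valid replicate shows activation above 250% relative to neutral control wells; inactive means the rest, any valid replicate at or below 250%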;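 further: OY570 slx delta 5 strain wells were the positive control but not used for scaling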
Cneo AK release – causes C. neoformans cell lysis; 360,000 compounds, 0.2% hits; adenylate kinase release luminescence, 4 h; normalised: neutral wells 0, clomiphene wells 100; lysis activity, % at 15 µM; AID 651654;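 active means mean lysis activity across replicates of at least 80%, whatever share of replicates individually reach that level; inactive means mean lysis activity below 80%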
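Material: C. neoformans cells | Amount: Yeast cell density of 5 × 10^6 cells/mL | Medium: Fresh YPD growth medium | Dosing: Single dose | Times: Static 4 h at 37 °C with compound, 1 h detection | Detection: AK luminescence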
Statin myotox sup – suppressors of simvastatin-induced myotoxicity in C2C12 myotubes | ATP luminescence, 48 h; scaled: DMSO 0, geranylgeraniol control 100 | rescue of ATP level, % at 7.49 µM | 330,000 compounds, 0.78% hits | AID 602340;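 active means mean ATP rescue above about 67%, or every replicate alone reaching that limit, limit read from the data, passing the limit was not always enough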;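 further: myotubes were challenged with 10 µM simvastatin during compound exposure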
Starred values were filed as active, the others as inactive; / = not tested or not shown.

SMILES | SUMO Mot1 rescue | Cneo AK release | Statin myotox sup
O=C(C[C@@H]1C[C@H]2c3cc(NC(=O)Nc4ccccc4F)ccc3O[C@H]2[C@@H](CO)O1)NCCc1ccccc1 | / | 22 | 6
Cc1ccc(/C=C2\SC(=S)N(NS(=O)(=O)c3ccc(C)cc3)C2=O)cc1 | -23 | 121* | 25
CC(=C/c1ccccc1)/C=N/NC(=O)c1cccs1 | 29 | -15 | /
CCS(=O)(=O)N1CCCCN2[C@H](CO)[C@H](c3ccc(-c4ccccc4F)cc3)[C@@H]2C1 | / | 0 | 8
N#CCc1c(C#N)c(N)nc(N2CCN(S(=O)(=O)c3ccccc3)CC2)c1C#N | -12 | 5 | 84*
O=C(Cc1ccncc1)NCC[C@H]1CC[C@H](NC(=O)C2CCOCC2)[C@@H](CO)O1 | / | 2 | 3
Cc1n[nH]c(C)c1S(=O)(=O)N1CCN(c2ccccn2)CC1 | -4 | 3 | 78*
COc1ccc(C(=O)N2CCC(C(=O)Nc3ccc4c(c3)OCCO4)CC2)cc1 | -24 | -2 | 86*
O=S(=O)(NC[C@@H]1[C@@H](c2ccccc2)[C@@H](CO)N1CC1CC1)c1ccccc1 | / | 0 | -1
CCC(Sc1nc(C)cc(C)n1)C(=O)NC1=NN=C(c2ccc(C)cc2)CS1 (configuration not stated) | 16 | 5 | 83*
Cc1noc(C)c1NC(=O)Nc1ccc2c(c1)CC(=O)N([C@H](C)CO)C[C@@H](C)[C@H](CN(C)C(=O)Nc1c(C)noc1C)O2 | / | 1 | -8
CCn1cc([N+](=O)[O-])c(C(=O)N2N=C(c3ccc4ccccc4c3)CC2c2ccccc2O)n1 (configuration not stated) | -18 | -2 | 44
CCN1[C@H](C(=O)OC)[C@@H](CO)[C@@H]2Cn3c(ccc(-c4cccc(C(=O)N(C)C)c4)c3=O)[C@@H]21 | / | -3 | 7
O=C(Nc1ccc2ccccc2c1)c1ccccc1Cl | / | -29 | -27
C[C@H](CO)N1C[C@H](C)[C@H](CN(C)C(=O)NC2CCCC2)OCc2cn(nn2)CCCC1=O | / | -20 | -5
COc1cc(/C=C/C(=O)O)ccc1O | 18 | -1 | -13
COc1cccc(CN(CC(=O)NCC2CCCO2)C(=O)CCC(=O)Nc2cc(C)on2)c1 (configuration not stated) | / | 0 | /
Cc1noc(C)c1S(=O)(=O)Nc1ccc2c(c1)C(=O)N([C@H](C)CO)C[C@@H](C)[C@@H](CN(C)Cc1ccc3c(c1)OCO3)OCCCC[C@H](C)O2 | / | 3 | /
CC(C)Oc1ccc(CCC(=O)NNC(=O)CCC(=O)O)cc1 | -20 | / | -9
C[C@H]1CN([C@@H](C)CO)C(=O)c2cc(C3=CCCC3)cnc2O[C@H]1CN(C)C | / | 2 | 9
CC(C)C#Cc1ccc2c(c1)O[C@@H](CN(C)C(=O)Cc1ccccn1)[C@H](C)CN([C@H](C)CO)S2(=O)=O | / | -5 | -9
CN1C(=O)N[C@@H]2c3ccccc3O[C@@]1(C)[C@@H]2COC(=O)c1ccc([N+](=O)[O-])cc1 | / | -2 | /
C[C@@H]1CN([C@@H](C)CO)C(=O)CCCn2cc(nn2)CO[C@@H]1CN(C)C(=O)CCCN(C)C | / | 97* | -8
Cc1ccc(NC(=S)c2ccncc2)cc1 | 20 | -13 | -9
O=C(O)C1CCN(Cc2ccccn2)CC1 | -13 | / | 8
SMILES | SUMO Mot1 rescue | Cneo AK release | Statin myotox sup
CN(C)c1ccnc(Oc2ccc(Cl)cc2)c1C#N | -4 | -1 | -5
C[C@@H]1CN([C@H](C)CO)C(=O)c2cc(NS(=O)(=O)c3cccs3)ccc2O[C@H]1CN(C)C(=O)Nc1ccccc1 | / | 2 | 7
COc1ccccc1-n1nnnc1SCC(=O)Nc1ccccn1 | 5 | 0 | 72*
CN(C)C(CNC(=O)NC1CCCCC1)c1cccnc1 (configuration not stated) | 4 | 15 | 107*
COc1ccccc1Nc1ncnc2nc[nH]c12 | 8 | 1 | /
C[C@H](CO)N1C[C@H](C)[C@@H](CN(C)S(=O)(=O)c2ccc(Cl)cc2)Oc2ccc(NC(=O)Cc3ccccc3)cc2CC1=O | / | -1 | -38
O=C(C[C@@H]1CC[C@H]2NC[C@H](O)COC[C@@H]2O1)NCc1ccc(Oc2ccccc2)cc1 | / | 2 | 17
CCC(=O)N(C)C[C@H]1Oc2cc(-c3ccc(C#N)cc3)ccc2S(=O)(=O)N([C@H](C)CO)C[C@H]1C | / | 1 | -20
CCOC(=O)N1CCN(C(=O)c2cn(CC)c3ccc(S(=O)(=O)N4CC(C)CC(C)C4)cc3c2=O)CC1 (configuration not stated) | 4 | / | /
[O-][n+]1onc2c1CCc1nnccc1-2 | 2 | 0 | 84*
C[C@@H]1CN([C@@H](C)CO)S(=O)(=O)c2ccc(-c3ccncc3)cc2O[C@H]1CN(C)C(=O)c1cccc(F)c1 | / | -14 | -33
CCCNS(=O)(=O)c1ccc(OCC(=O)OC)cc1 | 288 | -1 | 130*
CCOc1cc(-c2noc(CCC(=O)NCCc3ccccc3)n2)ccc1OC | 26 | 2 | 18
CCC(=O)N[C@@H]1C=C[C@H](CC(=O)OC)O[C@H]1CO | / | 18 | -15
C[C@@H]1CCCCO[C@H](CN(C)C(=O)Nc2cccc3ccccc23)[C@H](C)CN([C@@H](C)CO)C(=O)c2cc(NS(=O)(=O)c3ccc(Cl)cc3)ccc2O1 | / | 1 | 192*
COc1ccc(-c2cc(CS(=O)(=O)c3ccccc3)on2)cc1 | -3 | -1 | 5
C[C@@H]1CN([C@@H](C)CO)C(=O)c2cc(C#CC3CC3)cnc2O[C@H]1CN(C)C(=O)C1CCCCC1 | / | / | 5
CO[C@H]1CN(C)C(=O)c2ccc(NC(=O)C3CC3)cc2OC[C@@H](C)N(Cc2cccnc2)C[C@H]1C | / | 6 | -10
C[C@@H]1CN([C@@H](C)CO)C(=O)c2cc(NS(=O)(=O)c3cccs3)ccc2O[C@@H](C)CCCCO[C@@H]1CN(C)C(=O)CCC(F)(F)F | / | -2 | /
Cc1ccc(Nc2cc(=O)[nH]c(=O)[nH]2)c(C)c1 | 3 | / | 121*
CCCCCNC(=O)C1CC=CCC1C(=O)O (configuration not stated) | 441 | -1 | 125*
Brc1ccc(CN2C3=NCCCN3c3ccccc32)cc1 | -10 | / | /
COC(=O)C[C@@H]1CC[C@H]2[C@H](COc3ccc(NS(=O)(=O)c4ccc(F)cc4)cc3C(=O)N2C)O1 | / | -1 | 5
COc1ccc(S(=O)(=O)N[C@@H]2CC[C@H](CC(=O)O)O[C@H]2CO)cc1 | / | 1 | 7
C[C@@H]1CN([C@H](C)CO)C(=O)c2cc(C#CCN(C)C)cnc2O[C@@H]1CN(C)C(=O)Nc1cccc(F)c1 | / | 0 | 8
CCOC(=O)c1ccccc1NC(=O)Cc1ccccc1OC | 391* | -4 | 6
O=C(CCN1CCc2ccccc2C1)Nc1ccc(F)c(F)c1 | 386 | / | /
